# From the M2OR odorant receptor database
# What was measured:
# Conditions in all cases: stereoisomer not certain
# UniProt Q7TR79 = molecular target: T1, UniProt Q7TR79
# T1 sequence (whole entry): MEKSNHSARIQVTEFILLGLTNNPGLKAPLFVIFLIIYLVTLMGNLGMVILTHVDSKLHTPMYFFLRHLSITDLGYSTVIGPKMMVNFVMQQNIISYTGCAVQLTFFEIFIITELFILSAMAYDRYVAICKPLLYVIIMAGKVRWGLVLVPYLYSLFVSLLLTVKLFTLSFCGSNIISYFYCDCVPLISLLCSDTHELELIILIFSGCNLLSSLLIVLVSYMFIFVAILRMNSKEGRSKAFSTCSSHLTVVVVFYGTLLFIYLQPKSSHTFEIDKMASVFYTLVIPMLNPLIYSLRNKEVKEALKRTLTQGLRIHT
# Outline: (§1)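 Transient luciferase assays in mammalian cell lines were common, though methods varied by source. The values come from published papers and their supplementary material, with extra details from the original authors when needed. Responsive refers to a measured signal the original authors judged statistically different from baseline, and non-responsive (inactive) to the remainder.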
# UniProt Q7TRX0 = molecular target: T2, UniProt Q7TRX0
# T2 sequence (whole entry): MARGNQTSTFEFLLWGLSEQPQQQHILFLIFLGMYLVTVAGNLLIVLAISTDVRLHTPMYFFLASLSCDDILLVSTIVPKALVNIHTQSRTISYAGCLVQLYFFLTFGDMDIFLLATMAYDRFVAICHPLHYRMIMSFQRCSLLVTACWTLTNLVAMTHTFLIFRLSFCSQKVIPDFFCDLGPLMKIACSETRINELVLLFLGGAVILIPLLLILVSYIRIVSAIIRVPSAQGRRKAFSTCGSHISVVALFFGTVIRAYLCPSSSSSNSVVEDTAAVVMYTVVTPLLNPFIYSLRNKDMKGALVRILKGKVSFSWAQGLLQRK
# Outline: as §1
# UniProt Q7TRM0 = molecular target: T3, UniProt Q7TRM0
# T3 sequence (whole entry): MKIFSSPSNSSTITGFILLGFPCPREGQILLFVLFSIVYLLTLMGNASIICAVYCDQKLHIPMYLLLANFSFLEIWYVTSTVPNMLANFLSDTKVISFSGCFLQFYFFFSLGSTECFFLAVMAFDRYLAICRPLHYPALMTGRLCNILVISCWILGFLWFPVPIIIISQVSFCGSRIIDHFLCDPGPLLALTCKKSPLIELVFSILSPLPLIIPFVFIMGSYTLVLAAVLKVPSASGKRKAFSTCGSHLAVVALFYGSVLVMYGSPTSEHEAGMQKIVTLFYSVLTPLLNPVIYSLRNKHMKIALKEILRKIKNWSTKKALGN
# Outline: as §1
# UniProt Q7TRN9 = molecular target: T4, UniProt Q7TRN9
# T4 sequence (whole entry): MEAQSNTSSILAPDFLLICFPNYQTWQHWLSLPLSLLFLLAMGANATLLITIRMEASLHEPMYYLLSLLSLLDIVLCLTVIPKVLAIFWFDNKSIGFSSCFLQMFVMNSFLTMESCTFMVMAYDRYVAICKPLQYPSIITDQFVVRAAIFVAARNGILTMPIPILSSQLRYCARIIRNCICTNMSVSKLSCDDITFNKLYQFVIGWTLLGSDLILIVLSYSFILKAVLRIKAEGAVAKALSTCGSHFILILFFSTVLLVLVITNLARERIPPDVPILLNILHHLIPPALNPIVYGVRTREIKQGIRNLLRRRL
# Outline: as §1
# UniProt Q7TRR8 = molecular target: T5, UniProt Q7TRR8
# T5 sequence (whole entry): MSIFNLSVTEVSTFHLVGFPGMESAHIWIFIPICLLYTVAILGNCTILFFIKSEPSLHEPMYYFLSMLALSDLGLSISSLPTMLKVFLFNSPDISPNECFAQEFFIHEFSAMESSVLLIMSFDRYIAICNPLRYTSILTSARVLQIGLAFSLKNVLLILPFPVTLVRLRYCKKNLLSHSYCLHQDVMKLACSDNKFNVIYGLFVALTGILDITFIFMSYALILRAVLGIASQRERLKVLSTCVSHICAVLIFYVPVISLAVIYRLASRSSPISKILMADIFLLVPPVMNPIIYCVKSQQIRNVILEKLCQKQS
# Outline: as §1
# 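Note: active if original authors judged signal statistically different from baseline.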
smiles,measurement,setting,value
Cc1ccc(C(C)C)c(O)c1,odorant receptor agonist call,UniProt Q7TR79,inactive
same,odorant receptor agonist call,UniProt Q7TRX0,inactive
CCCCCC(C=O)=Cc1ccccc1,odorant receptor agonist call,UniProt Q7TR79,inactive
same,odorant receptor agonist call,UniProt Q7TRX0,inactive
O=C(OCc1ccccc1)c1ccccc1O,odorant receptor agonist call,UniProt Q7TR79,inactive
same,odorant receptor agonist call,UniProt Q7TRX0,inactive
CCOC(=O)C(C)CC (stereo not drawn),odorant receptor agonist call,UniProt Q7TR79,inactive
same,odorant receptor agonist call,UniProt Q7TRX0,inactive
CC(=O)OCCc1ccccc1,odorant receptor agonist call,UniProt Q7TR79,inactive
same,odorant receptor agonist call,UniProt Q7TRX0,inactive
CCCCCCC(C=O)=Cc1ccccc1,odorant receptor agonist call,UniProt Q7TR79,inactive
same,odorant receptor agonist call,UniProt Q7TRX0,inactive
C=CC(=C)CCC=C(C)CCC=C(C)C,odorant receptor agonist call,UniProt Q7TR79,inactive
same,odorant receptor agonist call,UniProt Q7TRX0,inactive
Cc1occc1SSc1ccoc1C,odorant receptor agonist call,UniProt Q7TR79,inactive
same,odorant receptor agonist call,UniProt Q7TRX0,inactive
CCCCCCCCCC=CC=O,odorant receptor agonist call,UniProt Q7TR79,inactive
same,odorant receptor agonist call,UniProt Q7TRX0,inactive
Cc1ccc(C(C)C)cc1,odorant receptor agonist call,UniProt Q7TR79,inactive
same,odorant receptor agonist call,UniProt Q7TRX0,inactive
CCC(C)c1nccnc1OC (stereo not drawn),odorant receptor agonist call,UniProt Q7TR79,inactive
same,odorant receptor agonist call,UniProt Q7TRX0,inactive
CCCCCCCCOC=O,odorant receptor agonist call,UniProt Q7TR79,inactive
same,odorant receptor agonist call,UniProt Q7TRX0,inactive
CCN(CC)CC,odorant receptor agonist call,UniProt Q7TR79,inactive
same,odorant receptor agonist call,UniProt Q7TRX0,inactive
C1CCOCC1,odorant receptor agonist call,UniProt Q7TR79,inactive
same,odorant receptor agonist call,UniProt Q7TRX0,inactive
OCCCCCCCCCO,odorant receptor agonist call,UniProt Q7TR79,inactive
same,odorant receptor agonist call,UniProt Q7TRX0,inactive
Cc1ccccc1OC(=O)C(C)C,odorant receptor agonist call,UniProt Q7TR79,inactive
same,odorant receptor agonist call,UniProt Q7TRX0,inactive
C=CC(C)=CCC=C(C)CCC=C(C)C,odorant receptor agonist call,UniProt Q7TR79,inactive
same,odorant receptor agonist call,UniProt Q7TRX0,inactive
CC(=O)OC1(C)CCC23CC1C(C)(C)C2CCC3C (stereo not drawn),odorant receptor agonist call,UniProt Q7TR79,inactive
same,odorant receptor agonist call,UniProt Q7TRX0,inactive
CCCCCCCCCCCO,odorant receptor agonist call,UniProt Q7TR79,inactive
same,odorant receptor agonist call,UniProt Q7TRX0,inactive
CCCCC=O,odorant receptor agonist call,UniProt Q7TR79,inactive
same,odorant receptor agonist call,UniProt Q7TRX0,inactive
CC=CC(=O)C1=C(C)CCCC1(C)C,odorant receptor agonist call,UniProt Q7TR79,inactive
same,odorant receptor agonist call,UniProt Q7TRX0,inactive
CCCCCOC(=O)CC,odorant receptor agonist call,UniProt Q7TR79,inactive
same,odorant receptor agonist call,UniProt Q7TRX0,inactive
C=CC(=O)CCCCC,odorant receptor agonist call,UniProt Q7TR79,inactive
same,odorant receptor agonist call,UniProt Q7TRX0,inactive
CC(=O)C1(C)CC2=C(CCCC2(C)C)CC1C (stereo not drawn),odorant receptor agonist call,UniProt Q7TR79,inactive
same,odorant receptor agonist call,UniProt Q7TRX0,inactive
O=C(O)C1CCC1,odorant receptor agonist call,UniProt Q7TR79,inactive
same,odorant receptor agonist call,UniProt Q7TRX0,inactive
CCCCCCCOC(=O)C(C)C,odorant receptor agonist call,UniProt Q7TR79,inactive
same,odorant receptor agonist call,UniProt Q7TRX0,inactive
C=C(C)C1CCC2(C)OC2C1 (stereo not drawn),odorant receptor agonist call,UniProt Q7TR79,inactive
same,odorant receptor agonist call,UniProt Q7TRX0,inactive
CCCCCCCCCCOC(C)=O,odorant receptor agonist call,UniProt Q7TR79,inactive
same,odorant receptor agonist call,UniProt Q7TRX0,inactive
c1ccc2ncccc2c1,odorant receptor agonist call,UniProt Q7TR79,inactive
same,odorant receptor agonist call,UniProt Q7TRX0,inactive
Cc1ccc(OC(=O)C(C)C)cc1,odorant receptor agonist call,UniProt Q7TR79,inactive
same,odorant receptor agonist call,UniProt Q7TRX0,inactive
CCC=CCCCCC=O,odorant receptor agonist call,UniProt Q7TR79,inactive
same,odorant receptor agonist call,UniProt Q7TRX0,inactive
C=C(C)C1CC=C(C)CC1 (stereo not drawn),odorant receptor agonist call,UniProt Q7TR79,inactive
same,odorant receptor agonist call,UniProt Q7TRX0,inactive
CNc1ccccc1C(=O)OC,odorant receptor agonist call,UniProt Q7TR79,inactive
same,odorant receptor agonist call,UniProt Q7TRX0,inactive
COc1ccccc1,odorant receptor agonist call,UniProt Q7TR79,inactive
same,odorant receptor agonist call,UniProt Q7TRX0,inactive
COc1cnccn1,odorant receptor agonist call,UniProt Q7TR79,inactive
same,odorant receptor agonist call,UniProt Q7TRX0,inactive
Cc1ccc2c(c1)OCC(=O)CO2,odorant receptor agonist call,UniProt Q7TR79,inactive
same,odorant receptor agonist call,UniProt Q7TRX0,inactive
CC(=O)C=CC1=C(C)CCCC1(C)C,odorant receptor agonist call,UniProt Q7TR79,inactive
same,odorant receptor agonist call,UniProt Q7TRX0,inactive
CCc1nccnc1CC,odorant receptor agonist call,UniProt Q7TR79,inactive
same,odorant receptor agonist call,UniProt Q7TRX0,inactive
CCCCCCCCC=CC=O,odorant receptor agonist call,UniProt Q7TR79,inactive
same,odorant receptor agonist call,UniProt Q7TRX0,inactive
OCCc1ccccc1,odorant receptor agonist call,UniProt Q7TR79,inactive
same,odorant receptor agonist call,UniProt Q7TRX0,inactive
CCCCCC(C)O (stereo not drawn),odorant receptor agonist call,UniProt Q7TR79,inactive
same,odorant receptor agonist call,UniProt Q7TRX0,inactive
CCCCCCC(C)O (stereo not drawn),odorant receptor agonist call,UniProt Q7TR79,inactive
same,odorant receptor agonist call,UniProt Q7TRX0,inactive
Cc1c(C)c(C)c(C=O)c(C)c1C,odorant receptor agonist call,UniProt Q7TR79,inactive
same,odorant receptor agonist call,UniProt Q7TRX0,inactive
O=C(O)CCCCCC(=O)O,odorant receptor agonist call,UniProt Q7TRM0,inactive
same,odorant receptor agonist call,UniProt Q7TRN9,inactive
same,odorant receptor agonist call,UniProt Q7TRR8,inactive
C1CCOC1,odorant receptor agonist call,UniProt Q7TR79,inactive
same,odorant receptor agonist call,UniProt Q7TRX0,inactive
CCc1occc(=O)c1O,odorant receptor agonist call,UniProt Q7TR79,inactive
same,odorant receptor agonist call,UniProt Q7TRX0,inactive
CC1CCC(C(C)C)C(=O)C1 (stereo not drawn),odorant receptor agonist call,UniProt Q7TR79,inactive
same,odorant receptor agonist call,UniProt Q7TRX0,inactive
COc1nccnc1C,odorant receptor agonist call,UniProt Q7TR79,inactive
same,odorant receptor agonist call,UniProt Q7TRX0,inactive
O=C([O-])CCCCC(=O)[O-].[H+].[H+],odorant receptor agonist call,UniProt Q7TRM0,inactive
same,odorant receptor agonist call,UniProt Q7TRN9,inactive
same,odorant receptor agonist call,UniProt Q7TRR8,inactive
CCc1ccccc1O,odorant receptor agonist call,UniProt Q7TR79,inactive
same,odorant receptor agonist call,UniProt Q7TRX0,inactive
CC1(C)CC(=O)CC(=O)C1,odorant receptor agonist call,UniProt Q7TR79,inactive
same,odorant receptor agonist call,UniProt Q7TRX0,inactive
O=C(O)CCCCBr,odorant receptor agonist call,UniProt Q7TRM0,inactive
same,odorant receptor agonist call,UniProt Q7TRN9,inactive
same,odorant receptor agonist call,UniProt Q7TRR8,inactive
CCCC(C)C(=O)OCC (stereo not drawn),odorant receptor agonist call,UniProt Q7TR79,inactive
same,odorant receptor agonist call,UniProt Q7TRX0,inactive
CCOC(=O)CC(C)C,odorant receptor agonist call,UniProt Q7TR79,inactive
same,odorant receptor agonist call,UniProt Q7TRX0,inactive
CCc1ccc(O)cc1,odorant receptor agonist call,UniProt Q7TR79,inactive
same,odorant receptor agonist call,UniProt Q7TRX0,inactive
